Active and inactive are the calls of the source. The rule behind the calls is not given here.
How the values were obtained:
[1] = Drug uptake in Sprague-Dawley rat liver at 3 mg/kg, po qd administered via gavage measured 1 hr post last dose on day 14 by LC-MS/MS analysis; assay type: ADME, organism-based; details: read-out: Drug uptake
Method in brief: (§1)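 Drug concentration in liver was quantified from tissue homogenates, so these are total levels. Unbound liver concentration was not determined.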

[2] = AUC in dog at 2 mg/kg, po administered via gavage by LC-MS/MS analysis; assay type: ADME, organism-based, Canis lupus familiaris; details: in vivo
Method in brief: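 Single oral dose given as a suspension in 0.5% methylcellulose, 0.5% Tween80 and 99% water. Doses were 10 mg/kg in mouse, 1 mg/kg in rat and 2 mg/kg in dog.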

[3] = AUC (0 to 24 hrs) in Sprague-Dawley rat at 0.1 mg/kg, po qd administered via gavage measured on day 1 by LC-MS/MS analysis; assay type: ADME, organism-based; design: time < 24 hr, dose 0.1 mg/kg, route oral; details: in vivo
Rattus norvegicus [4] = test: In vivo agonist activity at FXR in po dosed Sprague-Dawley rat assessed as induction of FGF15 protein level in plasma administered once daily for 14 days measured 24 hrs post last dose on day 14; assay type: functional, organism-based
Rattus norvegicus [5] = test: Dose normalized AUC (0 to 24 hrs) in Sprague-Dawley rat at 3 mg/kg, po qd administered via gavage measured on day 11 by LC-MS/MS analysis; assay type: ADME, organism-based; details: in vivo
[6] = Drug uptake in Sprague-Dawley rat plasma at 0.01 mg/kg, po qd administered via gavage measured 1 hr post last dose on day 14 by LC-MS/MS analysis; assay type: ADME, organism-based
Rattus norvegicus [7] = test: In vivo agonist activity at FXR in Sprague-Dawley rat assessed as induction of BSEP mRNA level in liver at 0.003 mg/kg, po qd for 14 days measured 7 hrs post last dose on day 14 by qPCR analysis; assay type: functional, organism-based
Rattus norvegicus [8] = test: In vivo agonist activity at FXR in Sprague-Dawley rat assessed as induction of SHP mRNA level in liver at 0.3 mg/kg, po qd for 14 days measured 7 hrs post last dose on day 14 by qPCR analysis; assay type: functional, organism-based
[9] = AUC (0 to 24 hrs) in Sprague-Dawley rat at 1 mg/kg, po qd administered via gavage measured on day 11 by LC-MS/MS analysis; assay type: ADME, organism-based; design: time < 24 hr, dose 1 mg/kg, route oral; details: in vivo
[10] = AUC (0 to 24 hrs) in Sprague-Dawley rat at 0.01 mg/kg, po qd administered via gavage measured on day 11 by LC-MS/MS analysis; assay type: ADME, organism-based; design: dose 0.01 mg/kg, time < 24 hr, route oral; details: in vivo
Canis familiaris = test: Drug metabolism in dog assessed as taurine conjugated metabolite formation at 0.5 mg/kg, iv or 2 mg/kg, po administered via gavage by LC-MS/MS analysis; assay type: ADME, organism-based, Canis lupus familiaris; details: in vivo
Method in brief: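 Plasma samples were taken from the dog PK studies. The IV solution was 20% PEG300, 5% solutol and 75% carbonate buffer pH = 8. The PO suspension was 0.5% methylcellulose, 0.5% Tween80 and 99% water. Samples were screened for taurine- and glycine-conjugated metabolites and for the acylglucuronide.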

Rattus norvegicus [11] = test: Dose normalized AUC (0 to 24 hrs) in Sprague-Dawley rat at 1 mg/kg, po qd administered via gavage measured on day 1 by LC-MS/MS analysis; assay type: ADME, organism-based; details: in vivo
[12] = Volume of distribution at steady state in dog at 0.5 mg/kg, iv or 2 mg/kg, po administered via gavage by LC-MS/MS analysis; assay type: ADME, organism-based, Canis lupus familiaris; details: in vivo, read-out: Vdss
Method in brief: (§2)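 IV dosing used a solution in 75% PEG300:25% D5W for mouse and rat, and a solution in 20% PEG300, 5% solutol, 75% carbonate buffer pH 8 for dog. PO dosing used a suspension in 0.5% methylcellulose, 0.5% Tween80, 99% water for all three species.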

[13] = Cmax in Sprague-Dawley rat at 3 mg/kg, po qd administered via gavage measured on day 11 by LC-MS/MS analysis; assay type: ADME, organism-based; design: dose 3 mg/kg, route oral; details: in vivo
[14] = Clearance in dog at 0.5 mg/kg, iv by LC-MS/MS analysis; assay type: ADME, organism-based, Canis lupus familiaris; details: in vivo
Method in brief: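 Single IV dose given as a solution. Mouse received 5 mg/kg in 75% PEG300:25% D5W. Dog received 0.5 mg/kg in 20% PEG300, 5% solutol and 75% carbonate buffer pH = 8.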

[15] = Drug uptake in Sprague-Dawley rat liver at 0.01 mg/kg, po qd administered via gavage measured 7 hrs post last dose on day 14 by LC-MS/MS analysis; assay type: ADME, organism-based; details: read-out: Drug uptake; method in brief: as §1
Rattus norvegicus [16] = test: In vivo agonist activity at FXR in po dosed Sprague-Dawley rat assessed as induction of SHP mRNA level in ileum administered once daily for 14 days measured 7 hrs post last dose on day 14 by qPCR analysis; assay type: functional
[17] = Drug uptake in Sprague-Dawley rat plasma at 0.1 mg/kg, po qd administered via gavage measured 7 hrs post last dose on day 14 by LC-MS/MS analysis; assay type: ADME, organism-based
[18] = Cmax in Sprague-Dawley rat at 0.03 mg/kg, po qd administered via gavage measured on day 11 by LC-MS/MS analysis; assay type: ADME, organism-based; design: dose 0.03 mg/kg, route oral; details: in vivo
Rattus norvegicus [19] = test: In vivo agonist activity at FXR in Sprague-Dawley rat assessed as downregulation of CYP8B1 mRNA level in liver at >0.03 mg/kg, po qd for 14 days measured 7 hrs post last dose on day 14 by qPCR analysis; assay type: functional, organism-based
Rattus norvegicus [20] = test: In vivo agonist activity at FXR in Sprague-Dawley rat assessed as serum triglyceride level at 0.3 mg/kg, po administered once daily for 14 days measured 24 hrs post last dose; assay type: functional
Rattus norvegicus [21] = test: Dose normalized AUC (0 to 24 hrs) in Sprague-Dawley rat at 0.01 mg/kg, po qd administered via gavage measured on day 1 by LC-MS/MS analysis; assay type: ADME, organism-based; details: in vivo
[22] = Cmax in Sprague-Dawley rat at 0.01 mg/kg, po qd administered via gavage measured on day 11 by LC-MS/MS analysis; assay type: ADME, organism-based; design: dose 0.01 mg/kg, route oral; details: in vivo
[23] = Volume of distribution at steady state in rat at 3 mg/kg, iv or 1 mg/kg, po administered via gavage by LC-MS/MS analysis; assay type: ADME, organism-based; details: in vivo, read-out: Vdss; method in brief: as §2
[24] = Drug uptake in Sprague-Dawley rat liver at 1 mg/kg, po qd administered via gavage measured 7 hrs post last dose on day 14 by LC-MS/MS analysis; assay type: ADME, organism-based; details: read-out: Drug uptake; method in brief: as §1
Rattus norvegicus [25] = test: Dose normalized AUC (0 to 24 hrs) in Sprague-Dawley rat at 0.003 mg/kg, po qd administered via gavage measured on day 1 by LC-MS/MS analysis; assay type: ADME, organism-based; details: in vivo

## O=C(O)c1cc(F)c2nc(N3C4CCC3CC(OCc3c(-c5ccccc5OC(F)(F)F)noc3C3CC3)C4)sc2c1 (stereo unspecified)
[1]
  concentration at 1 h: 872 nM
[2]
  AUC: 3.66 µM·h
[3]
  AUC(0-t) at 24 h: 0.041 µM·h
Rattus norvegicus [4]
  Activity: inactive
Rattus norvegicus [5]
  AUC/dose: 563 nM·h
[6]
  concentration at 1 h: 0.37 nM
Rattus norvegicus [7]
  Activity: Active
Rattus norvegicus [8]
  Activity: Active
[9]
  AUC at 24 h: 0.562 µM·h
[10]
  AUC at 24 h: 0.005 µM·h
Canis familiaris
  Drug metabolism: Metabolite_Notdetected
Rattus norvegicus [11]
  AUC/dose: 461 nM·h
[12]
  Vd: 0.46 L/kg
[13]
  Cmax: 127 nM
[14]
  clearance: 1.5 mL/min/kg
[15]
  concentration at 7 h: 5.18 nM
Rattus norvegicus [16]
  ED50: 0.01 mg/kg
[17]
  concentration at 7 h: 4.89 nM
[18]
  Cmax: 1.9 nM
Rattus norvegicus [19]
  Activity: Active
Rattus norvegicus [20]
  Activity: 79%
Rattus norvegicus [21]
  AUC/dose: 443 nM·h
[22]
  Cmax: 0.79 nM
[23]
  Vd: 0.72 L/kg
[24]
  concentration at 7 h: 230 nM
Rattus norvegicus [25]
  AUC/dose: 668 nM·h

From ChEMBL document CHEMBL4028903 (J Med Chem, 2017)
